Data taken from ChEMBL document CHEMBL1275350, “First in class, potent, and orally bioavailable NADPH oxidase isoform 4 (Nox4) inhibitors for the treatment of idiopathic pulmonary fibrosis” (J Med Chem, 2010).

Assays:
[1] = Permeability across human Caco-2 cell membrane at 10 uM after 2 hrs; format: ADME, cell-based
How it was run: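 Caco-2 monolayers grown 20 days in DMEM, used when TEER >800 Ω·cm2. Dosed at 10 μM final in HBSS pH 6.5 with 1% DMSO, apical-to-basolateral and basolateral-to-apical. Incubated 2 h at 37 °C, both compartments sampled, LC-MS/MS with five-point calibration. Papp = (dQ/dt)/(C0A).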

[2] = Intrinsic clearance in human liver microsomes assessed as per mg of protein at 0.5 uM; format: ADME, Microsome
How it was run: (§1)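 Phase I stability assay in pooled liver microsomes (human: male and female; rat: male Sprague-Dawley). Microsomes at 0.5 mg/mL final in 0.1 M phosphate pH 7.4. Compound 0.5 μM final, 0.25% DMSO. Preincubated at 37 °C, reaction started with 1 mM NADPH. Sampled at 0, 5, 15, 30 and 45 min, with a 45 min minus-NADPH control. Methanol quench with internal standard, LC/MS-MS, intrinsic clearance calculated.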

[3] = target: Cytochrome P450 2C19 (Homo sapiens, UniProt P33261); experiment: Inhibition of human CYP2C19; format: ADME
How it was run: (§2)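 Recombinant human CYP isoforms with isoform-specific probe substrates and NADPH. Compound at 0.1–25 μM, final DMSO 0.3%. Metabolites measured by mass spectrometry, except CYP1A2, which used a fluorescent metabolite. IC50 derived from the decrease in metabolite formation compared with vehicle control.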

[4] = Intrinsic clearance in Sprague-Dawley rat liver microsomes assessed per mg of protein at 0.5 uM; format: ADME, Microsome; how it was run: as §1
[5] = target: Cytochrome P450 2C8 (Homo sapiens, UniProt P10632); experiment: Inhibition of human CYP2C8; format: ADME; how it was run: as §2
[6] = target: Cytochrome P450 3A4 (Homo sapiens, UniProt P08684); experiment: Inhibition of human CYP3A4; format: ADME; how it was run: as §2
[7] = target: T1, NADPH oxidase 4 (Homo sapiens, UniProt Q9NPH5); experiment: Inhibition of human NOX4 overexpressed in T-REx-293 cell membrane assessed as ROS production by cell free assay in presence of NADPH; conditions: in the assay text read “T-REx-293 cell membrane” for “human PMN cell membrane”
T1 sequence (Q9NPH5 whole entry): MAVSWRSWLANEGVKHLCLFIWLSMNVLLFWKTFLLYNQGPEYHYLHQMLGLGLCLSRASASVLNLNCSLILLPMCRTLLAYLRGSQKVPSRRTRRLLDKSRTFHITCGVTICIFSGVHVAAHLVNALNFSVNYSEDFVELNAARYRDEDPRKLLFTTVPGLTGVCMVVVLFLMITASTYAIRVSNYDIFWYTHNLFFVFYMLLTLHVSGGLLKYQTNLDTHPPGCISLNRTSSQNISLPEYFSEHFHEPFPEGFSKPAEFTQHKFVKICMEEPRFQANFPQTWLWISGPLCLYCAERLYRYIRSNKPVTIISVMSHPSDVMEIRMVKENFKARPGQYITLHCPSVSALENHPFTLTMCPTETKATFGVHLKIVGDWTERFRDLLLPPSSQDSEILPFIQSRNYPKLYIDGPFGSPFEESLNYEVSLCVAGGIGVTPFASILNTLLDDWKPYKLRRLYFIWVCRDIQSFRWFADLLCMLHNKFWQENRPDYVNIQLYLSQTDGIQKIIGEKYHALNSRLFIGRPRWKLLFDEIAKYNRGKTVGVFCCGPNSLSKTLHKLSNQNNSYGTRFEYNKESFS
How it was run: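 hNOX4 T-REx-293 cells induced with tetracycline (1 μg/mL, 24 h), sonicated in sucrose/NaCl/EGTA PBS buffer pH 7.4, membranes taken from a sucrose gradient. NADPH-triggered ROS measured by Amplex Red/HRP in PBS, with compound at 1 nM–100 μM, 20 min at 37 °C. Ki by Cheng-Prusoff from ≥3 triplicate experiments.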

[8] = target: Cytochrome P450 2C9 (Homo sapiens, UniProt P11712); experiment: Inhibition of human CYP2C9; format: ADME; how it was run: as §2
[9] = target: Xanthine dehydrogenase/oxidase (Homo sapiens, UniProt P47989); experiment: Inhibition of xanthine oxidase by in vitro enzymatic assay in presence of xanthine
How it was run: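 Cell-free Amplex Red read-out: xanthine oxidase incubated in PBS with Amplex Red, HRP and cofactors; ROS production started by adding xanthine. Compound at rising concentrations from 1 nM to 100 μM, 20 min at 37 °C, then read on a plate reader. Background taken without enzyme or without agonist. Ki by Cheng-Prusoff, mean of at least three experiments run in triplicate.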

[10] = Cmax in Sprague-Dawley rat at 1 mg/kg, iv; format: ADME, organism-based; design: dose 1 mg/kg, route intravenous; conditions: in vivo
[11] = target: NADPH oxidase 2 (Homo sapiens, UniProt P04839); experiment: Inhibition of human NOX2 overexpressed in […] cell membrane assessed as ROS production by cell free assay in presence of NADPH
How it was run: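 Nox2 source: membranes from human polymorphonuclear cells, sonicated and collected at the 17/40% sucrose interface. ROS read by Amplex Red/HRP in PBS after NADPH addition, with compound at 1 nM–100 μM for 20 min at 37 °C. Background taken without membranes or agonist. Ki via Cheng-Prusoff, mean of ≥3 experiments in triplicate.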

[12] = Cmax in Sprague-Dawley rat at 5 mg/kg, sc; format: ADME, organism-based; design: dose 5 mg/kg, route subcutaneous; conditions: in vivo
[13] = AUC (infinity) in Sprague-Dawley rat at 5 mg/kg, sc; format: ADME, organism-based; design: time infinity, dose 5 mg/kg, route subcutaneous; conditions: plasma
[14] = Half life in Sprague-Dawley rat at 10 mg/kg, po; format: ADME, organism-based; design: dose 10 mg/kg, route oral; conditions: in vivo
How it was run: (§3)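 Parallel design with six male rats: three given 5 mg/kg iv in EDPW (10% EtOH, 10% DMA, 30% PG, 50% water), three given 10 mg/kg orally in aqueous 0.5% CMC with 0.25% Tween 20. Carotid cannula blood sampled up to 24 h. Plasma levels by LC/MS/MS (LLOQ 1.00 ng/mL). Noncompartmental analysis.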

[15] = Clearance in Sprague-Dawley rat at 1 mg/kg, iv; format: ADME, organism-based; design: dose 1 mg/kg, route intravenous; conditions: in vivo
[16] = tested on: Rattus norvegicus; experiment: Hepatic blood flow in Sprague-Dawley rat at 5 mg/kg, iv; format: ADME, organism-based, Liver; design: dose 5 mg/kg, route intravenous; conditions: in vivo
[17] = Tmax in Sprague-Dawley rat at 5 mg/kg, sc; format: ADME, organism-based; design: dose 5 mg/kg, route subcutaneous; conditions: in vivo
[18] = AUC (infinity) in Sprague-Dawley rat at 10 mg/kg, po; format: ADME, organism-based; design: time infinity, dose 10 mg/kg, route oral; conditions: plasma; how it was run: as §3
[19] = Half life in Sprague-Dawley rat at 1 mg/kg, iv; format: ADME, organism-based; design: dose 1 mg/kg, route intravenous; conditions: in vivo
[20] = Bioavailability in Sprague-Dawley rat at 5 mg/kg, sc; format: ADME, organism-based; conditions: in vivo
[21] = Volume of distribution at steady state in Sprague-Dawley rat at 1 mg/kg, iv; format: ADME, organism-based; design: dose 1 mg/kg, route intravenous; conditions: in vivo, read-out: Vdss
[22] = Half life in Sprague-Dawley rat at 5 mg/kg, sc; format: ADME, organism-based; design: dose 5 mg/kg, route subcutaneous; conditions: in vivo
[23] = Tmax in Sprague-Dawley rat at 1 mg/kg, iv; format: ADME, organism-based; design: dose 1 mg/kg, route intravenous; conditions: in vivo
[24] = Tmax in Sprague-Dawley rat at 10 mg/kg, po; format: ADME, organism-based; design: dose 10 mg/kg, route oral; conditions: in vivo
How it was run: (§4)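 Parallel design in male rats, three per group. Group 1: 5 mg/kg iv in EDPW (10% EtOH, 10% DMA, 30% PG, 50% water). Group 2: 10 mg/kg oral in aqueous 0.5% CMC with 0.25% Tween 20. Carotid cannula blood drawn up to 24 h. Plasma measured by LC/MS/MS (LLOQ 1.00 ng/mL), noncompartmental analysis.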

[25] = AUC (infinity) in Sprague-Dawley rat at 1 mg/kg, iv; format: ADME, organism-based; design: time infinity, dose 1 mg/kg, route intravenous; conditions: plasma
[26] = Oral bioavailability in Sprague-Dawley rat at 10 mg/kg; format: ADME, organism-based; conditions: in vivo; how it was run: as §4
[27] = Cmax in Sprague-Dawley rat at 10 mg/kg, po; format: ADME, organism-based; design: dose 10 mg/kg, route oral; conditions: in vivo; how it was run: as §3
[28] = Volume of distribution at steady state in Sprague-Dawley rat at 5 mg/kg, iv; format: ADME, organism-based; design: dose 5 mg/kg, route intravenous; conditions: in vivo, read-out: Vdss; how it was run: as §4
[29] = Clearance in Sprague-Dawley rat at 10 mg/kg, po; format: ADME, organism-based; design: dose 10 mg/kg, route oral; conditions: in vivo; how it was run: as §3
[30] = Half life in Sprague-Dawley rat at 5 mg/kg, iv; format: ADME, organism-based; design: dose 5 mg/kg, route intravenous; conditions: in vivo; how it was run: as §3
[31] = AUC (infinity) in Sprague-Dawley rat at 5 mg/kg, iv; format: ADME, organism-based; design: time infinity, dose 5 mg/kg, route intravenous; conditions: plasma; how it was run: as §3
[32] = Cmax in Sprague-Dawley rat at 5 mg/kg, iv; format: ADME, organism-based; design: dose 5 mg/kg, route intravenous; conditions: in vivo; how it was run: as §3
[33] = Clearance in Sprague-Dawley rat at 5 mg/kg, iv; format: ADME, organism-based; design: dose 5 mg/kg, route intravenous; conditions: in vivo; how it was run: as §3

Cytochrome P450 2C9, sequence (P11712 whole entry): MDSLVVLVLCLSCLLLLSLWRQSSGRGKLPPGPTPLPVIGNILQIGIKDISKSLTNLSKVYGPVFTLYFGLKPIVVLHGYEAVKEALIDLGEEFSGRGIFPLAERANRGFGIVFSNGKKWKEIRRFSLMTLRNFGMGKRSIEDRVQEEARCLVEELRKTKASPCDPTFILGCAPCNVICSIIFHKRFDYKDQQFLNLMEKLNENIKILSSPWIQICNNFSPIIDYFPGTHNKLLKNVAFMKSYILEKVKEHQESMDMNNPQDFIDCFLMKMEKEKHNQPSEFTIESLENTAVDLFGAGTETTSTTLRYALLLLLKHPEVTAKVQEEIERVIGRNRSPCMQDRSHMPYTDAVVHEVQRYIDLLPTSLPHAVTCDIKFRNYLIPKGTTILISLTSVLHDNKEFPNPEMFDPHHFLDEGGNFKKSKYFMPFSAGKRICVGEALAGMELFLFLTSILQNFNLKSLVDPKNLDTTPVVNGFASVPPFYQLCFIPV
Cytochrome P450 2C19, sequence (P33261 whole entry, canonical isoform): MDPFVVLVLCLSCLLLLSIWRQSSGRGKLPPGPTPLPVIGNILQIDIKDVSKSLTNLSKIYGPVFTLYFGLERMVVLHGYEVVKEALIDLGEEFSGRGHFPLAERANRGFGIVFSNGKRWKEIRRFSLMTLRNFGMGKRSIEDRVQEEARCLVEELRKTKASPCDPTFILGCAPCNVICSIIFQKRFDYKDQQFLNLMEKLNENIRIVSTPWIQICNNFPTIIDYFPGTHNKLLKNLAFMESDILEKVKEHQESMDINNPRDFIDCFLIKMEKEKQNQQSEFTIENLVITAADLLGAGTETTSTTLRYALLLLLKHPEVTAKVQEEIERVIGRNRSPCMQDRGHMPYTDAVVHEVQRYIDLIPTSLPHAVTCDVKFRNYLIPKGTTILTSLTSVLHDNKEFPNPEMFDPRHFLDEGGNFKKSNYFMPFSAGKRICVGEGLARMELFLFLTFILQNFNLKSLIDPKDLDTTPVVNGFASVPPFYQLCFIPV
Cytochrome P450 2C8, sequence (P10632 whole entry): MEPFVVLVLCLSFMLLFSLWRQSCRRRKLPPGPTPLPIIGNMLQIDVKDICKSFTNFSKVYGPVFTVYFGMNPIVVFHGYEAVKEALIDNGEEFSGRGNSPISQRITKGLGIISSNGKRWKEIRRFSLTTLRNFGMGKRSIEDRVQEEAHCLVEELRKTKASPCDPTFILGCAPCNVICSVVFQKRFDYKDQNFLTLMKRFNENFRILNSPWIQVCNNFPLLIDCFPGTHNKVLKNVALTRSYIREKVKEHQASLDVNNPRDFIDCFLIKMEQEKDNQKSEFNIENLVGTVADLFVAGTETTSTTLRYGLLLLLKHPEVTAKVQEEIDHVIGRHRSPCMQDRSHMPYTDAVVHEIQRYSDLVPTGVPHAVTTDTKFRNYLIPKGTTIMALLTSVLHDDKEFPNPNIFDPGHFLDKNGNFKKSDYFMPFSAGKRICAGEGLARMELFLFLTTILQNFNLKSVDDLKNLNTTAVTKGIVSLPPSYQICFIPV
NADPH oxidase 2, sequence (P04839 whole entry): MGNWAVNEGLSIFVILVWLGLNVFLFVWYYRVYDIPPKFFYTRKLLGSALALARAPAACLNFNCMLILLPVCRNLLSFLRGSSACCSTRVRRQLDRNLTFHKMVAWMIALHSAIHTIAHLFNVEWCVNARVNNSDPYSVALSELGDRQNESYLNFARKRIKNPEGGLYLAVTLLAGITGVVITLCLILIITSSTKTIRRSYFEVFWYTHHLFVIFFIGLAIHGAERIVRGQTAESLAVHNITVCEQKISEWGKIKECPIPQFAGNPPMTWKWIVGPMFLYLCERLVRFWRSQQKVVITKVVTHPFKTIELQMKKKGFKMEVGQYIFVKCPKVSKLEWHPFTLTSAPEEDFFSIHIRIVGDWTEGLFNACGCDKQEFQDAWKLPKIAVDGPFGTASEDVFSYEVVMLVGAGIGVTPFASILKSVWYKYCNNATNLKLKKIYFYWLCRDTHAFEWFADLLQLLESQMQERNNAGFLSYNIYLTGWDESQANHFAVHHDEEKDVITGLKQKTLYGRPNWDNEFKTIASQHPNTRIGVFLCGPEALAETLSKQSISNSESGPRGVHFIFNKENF
Cytochrome P450 3A4, sequence (P08684 whole entry): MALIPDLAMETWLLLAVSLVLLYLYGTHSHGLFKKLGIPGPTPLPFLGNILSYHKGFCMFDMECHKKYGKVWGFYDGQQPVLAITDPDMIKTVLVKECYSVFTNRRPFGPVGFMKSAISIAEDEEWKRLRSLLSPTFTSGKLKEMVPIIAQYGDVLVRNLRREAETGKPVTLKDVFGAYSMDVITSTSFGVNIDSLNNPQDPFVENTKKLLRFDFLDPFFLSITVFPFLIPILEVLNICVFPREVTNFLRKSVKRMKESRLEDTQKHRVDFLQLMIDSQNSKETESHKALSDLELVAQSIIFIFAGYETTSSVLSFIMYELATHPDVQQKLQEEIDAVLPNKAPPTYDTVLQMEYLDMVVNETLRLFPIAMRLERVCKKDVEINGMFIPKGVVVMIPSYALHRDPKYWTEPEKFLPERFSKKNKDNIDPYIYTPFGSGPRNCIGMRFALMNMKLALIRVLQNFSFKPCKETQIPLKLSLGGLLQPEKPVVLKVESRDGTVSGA
Xanthine dehydrogenase/oxidase, sequence (P47989 whole entry): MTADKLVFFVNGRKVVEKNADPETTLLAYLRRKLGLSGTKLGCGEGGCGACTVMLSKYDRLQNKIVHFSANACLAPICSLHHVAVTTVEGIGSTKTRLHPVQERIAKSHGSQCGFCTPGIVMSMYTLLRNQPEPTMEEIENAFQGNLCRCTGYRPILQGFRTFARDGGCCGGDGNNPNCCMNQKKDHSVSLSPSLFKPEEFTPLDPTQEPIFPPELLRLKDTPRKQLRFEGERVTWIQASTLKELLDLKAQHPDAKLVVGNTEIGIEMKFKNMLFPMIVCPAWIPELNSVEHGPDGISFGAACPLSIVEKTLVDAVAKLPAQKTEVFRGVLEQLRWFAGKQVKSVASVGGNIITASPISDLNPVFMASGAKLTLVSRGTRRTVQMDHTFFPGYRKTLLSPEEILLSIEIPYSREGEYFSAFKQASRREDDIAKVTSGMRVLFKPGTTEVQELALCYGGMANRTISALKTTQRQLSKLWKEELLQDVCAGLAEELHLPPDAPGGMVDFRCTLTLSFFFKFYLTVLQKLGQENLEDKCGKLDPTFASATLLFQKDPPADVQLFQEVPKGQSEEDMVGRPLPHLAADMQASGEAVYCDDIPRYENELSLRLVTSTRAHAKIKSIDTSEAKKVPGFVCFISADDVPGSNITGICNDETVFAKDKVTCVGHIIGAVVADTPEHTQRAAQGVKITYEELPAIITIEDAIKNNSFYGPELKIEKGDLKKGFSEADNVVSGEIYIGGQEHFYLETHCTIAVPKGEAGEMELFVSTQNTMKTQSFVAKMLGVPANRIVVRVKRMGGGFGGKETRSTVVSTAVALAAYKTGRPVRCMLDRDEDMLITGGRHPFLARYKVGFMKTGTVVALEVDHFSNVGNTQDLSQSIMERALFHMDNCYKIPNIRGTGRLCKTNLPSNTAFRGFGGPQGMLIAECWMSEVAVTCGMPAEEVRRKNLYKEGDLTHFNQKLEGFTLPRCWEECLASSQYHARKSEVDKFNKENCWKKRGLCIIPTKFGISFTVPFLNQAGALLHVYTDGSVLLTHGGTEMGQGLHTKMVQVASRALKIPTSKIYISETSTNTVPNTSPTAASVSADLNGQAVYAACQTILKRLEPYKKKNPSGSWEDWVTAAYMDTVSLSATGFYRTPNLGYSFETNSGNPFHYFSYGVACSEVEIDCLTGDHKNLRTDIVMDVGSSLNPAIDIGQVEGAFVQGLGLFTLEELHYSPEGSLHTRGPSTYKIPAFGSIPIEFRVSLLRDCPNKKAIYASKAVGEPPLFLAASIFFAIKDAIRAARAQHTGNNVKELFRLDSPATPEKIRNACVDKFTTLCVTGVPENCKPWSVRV

Compound	Papp at 2 h, 10 µM [1] [×10⁻⁶ cm/s]	microsomal CLint at 0.5 µM [2] [µL/min/mg]	IC50 [3] [nM]	microsomal CLint at 0.5 µM [4] [µL/min/mg]	Ki [7] [nM]	IC50 [8] [nM]	half-life [14] [min]	AUC(0-inf) [18] [ng·h/mL]	Tmax [24] [min]	bioavailability [26] [%]	Cmax [27] [ng/mL]	further results
CN(Cc1c2c(=O)n(-c3ccccc3Cl)[nH]c2cc(=O)n1Cc1ccncc1)c1ccccc1	4.6	76.3	6500	78	151	4100	–	–	–	–	–	IC50 [5]: 3600 nM; IC50 [6]: 1100 nM
Cc1c2c(=O)n(-c3ccccc3)[nH]c2cc(=O)n1Cc1cccnc1	79.2	–	–	97.1	373	–	72	417	15	22	575	Ki [9]: > 30000 nM; Cmax [10]: 271 ng/mL; Ki [11]: 4720 nM; Cmax [12]: 678 ng/mL; AUC(0-inf) [13]: 815 ng·h/mL; clearance [15]: 85.2 mL/min/kg; QH [16]: 55 mL/min/kg; Tmax [17]: 30 min; half-life [19]: 24 min; bioavailability [20]: 87%; Vd [21]: 2.36 L/kg; half-life [22]: 42 min; Tmax [23]: 4.8 min; AUC(0-inf) [25]: 196 ng·h/mL
O=c1c2c(CN3CCCC3)n(CCc3ccccn3)c(=O)cc2[nH]n1-c1ccc(F)cc1Cl	7.3	45.4	–	62.3	114	–	67.8	2430	19.8	39	2830	Vd [28]: 1.49 L/kg; CL/F [29]: 73.2 mL/min/kg; half-life [30]: 198 min; AUC(0-inf) [31]: 3130 ng·h/mL; Cmax [32]: 6190 ng/mL; clearance [33]: 26.8 mL/min/kg
COCCCn1c(CN(C)Cc2ccccc2)c2c(=O)n(-c3ccc(F)cc3Cl)[nH]c2cc1=O	39.9	96.4	13000	248	165	900	–	–	–	–	–	–
